Laboratory results as given in ChEMBL document CHEMBL3603751, “A new small molecule inhibitor of soluble guanylate cyclase” (Bioorg Med Chem, 2015).
The source made the active and inactive calls. The rule behind the calls is not given here.

Tests used:
Bos taurus = species on record: Bos taurus; assay: Inhibition of bovine lung sGC using GTP as substrate assessed as inhibition of NO-stimulated cGMP formation at 100 uM preincubated with protein followed by NO addition measured after 2 mins by radioimmunoassay relative to control
How it was run: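 Purified bovine lung sGC (5 ng/ml) in 50 mM Tris, 0.3 mM MgCl, 100 μM EGTA, 0.045% BSA, 1000 units/mL SOD, pH 7.4, with 1 mM MgGTP at 37 °C. Compound (100 μM) added before DEA/NO (30 nM). Reaction ran 2 min, then aliquots were boiled in 50 mM Tris/4 mM EDTA. cGMP was quantified by [3H] radioimmunoassay.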

[1] = biological target: Soluble guanylate cyclase (Homo sapiens) (UniProt Q02153+O75343+P33402+Q02108); assay: Binding affinity to human recombinant sGC catalytic subunit by surface plasmon resonance analysis; type: protein-complex assay
[2] = biological target: T1, Adenylate cyclase (Homo sapiens) (UniProt Q8NFM4+O60503+Q08828+P40145+O60266+O95622+O43306+Q08462+P51828); assay: Inhibition of forskolin-stimulated adenylyl cyclase (unknown origin)
[3] = biological target: T1, Adenylate cyclase (Homo sapiens); assay: Inhibition of adenylyl cyclase (unknown origin); type: protein assay
Rattus norvegicus = species on record: Rattus norvegicus; assay: Inhibition of sGC in rat cerebellar slices assessed as inhibition of NMDA-induced cGMP production at 100 uM preincubated for 10 mins followed by phosphodiesterase inhibitor IBMX addition by radioimmunoassay
How it was run: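 Sagittal cerebellar slices 0.4 mm thick were cut from 10-day-old rats. Antagonists were added 10 min before IBMX (1 mM, 10 min preincubation). Slices were inactivated in boiling Tris–HCl (50 mM, pH 7.5) with EDTA (4 mM) and sonicated. Protein was measured by bicinchoninic acid and cGMP by radioimmunoassay.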

SMILES | inhibition (Bos taurus) | also measured
COc1ccc(Nc2nc3ccc([N+](=O)[O-])cc3nc2Nc2ccc(OC)cc2)cc1 | inactive | –
CC(=O)Nc1ccc(Nc2nc3ccc([N+](=O)[O-])cc3nc2Nc2ccc(NC(C)=O)cc2)cc1 | inactive | –
CNC(=O)c1ccc2nc(Nc3cccc(O)c3)c(Nc3cccc(O)c3)nc2c1 | – | RU [1]: 9.6
O=[N+]([O-])c1ccc2nc(Nc3ccc(O)cc3)c(Nc3ccc(O)cc3)nc2c1 | – | inhibition [2]: inactive; inhibition [3]: inactive; inhibition (Rattus norvegicus): Active
N#Cc1ccc2nc(Nc3cccc(O)c3)c(Nc3cccc(O)c3)nc2c1 | inactive | –
Oc1ccc(Nc2nc3ccc(Cl)cc3nc2Nc2ccc(O)cc2)cc1 | inactive | –

The next lines start with results.

inhibition (Bos taurus) | SMILES | also measured
inactive | Oc1cccc(Nc2nc3ccc(Cl)cc3nc2Nc2cccc(O)c2)c1 | –
inactive | Nc1ccc2nc(Nc3ccc(O)cc3)c(Nc3ccc(O)cc3)nc2c1 | –
inactive | N#Cc1ccc2nc(Nc3ccc(O)cc3)c(Nc3ccc(O)cc3)nc2c1 | –
inactive | O=[N+]([O-])c1ccc2nc(Nc3ccc(F)cc3)c(Nc3ccc(F)cc3)nc2c1 | –
inactive | CC(=O)Nc1cccc(Nc2nc3ccc([N+](=O)[O-])cc3nc2Nc2cccc(NC(C)=O)c2)c1 | –
